The first assay has as its system Rattus norvegicus. Kind of assay: Maximum % decrease of blood glucose (deltaBG) was observed within 4 hour after administration orally at 1 mg/kg dose to fasted adult female rats versus a control group. As to conditions: route oral. The assay is classed as functional. In a few lines:
(§1)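 Female Wistar rats (Chbb THOM, SPF, 200-220 g), fasted 24 h, dosed orally by gavage as suspension in 1.5% Tylose methylcellulose (10 mL/kg). Whole blood from retrobulbar plexus under light halothane, deproteinized with 0.33 M HClO4; glucose by hexokinase/G6PDH, hourly up to 4 h. % decrease vs control group (N = 7), Student's t-test, P ≤ 0.05.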
Regarding `CC1CCCN(c2ccccc2C(C)NC(=O)Cc2ccc(C(=O)O)cc2)C1` (configuration not stated), the “Delta BG” value is recorded as -27%.

For `O=C(Cc1ccc(C(=O)O)cc1)NC(c1ccccc1N1CCCCC1)C1CCCCC1` (configuration not stated), the “Delta BG” value is recorded as -27%.

`CCCC(NC(=O)Cc1ccc(C(=O)O)cc1)c1ccccc1OC` (configuration not stated): the “Delta BG” value was -21%.

As for `O=C(O)c1ccc(CCNC(=O)c2cc(Cl)ccc2N2CCCCCCC2)cc1`, the “Delta BG” value was -29%.

Consider `CC1CCCN(c2ccc(Cl)cc2C(=O)NCCc2ccc(C(=O)O)cc2)C1` (configuration not stated), for which the “Delta BG” value is on record as -22%.

As to `O=C(O)c1ccc(CCNC(=O)c2cc(Cl)ccc2N2CCCCCCCCC2)cc1`, the “Delta BG” value is given as -29%.

Turning to `COc1cc(CCNC(=O)c2cc(Cl)ccc2N2CCCCCCCC2)ccc1C(=O)O`, the “Delta BG” value is on record as -15%.

In the case of `O=C(O)c1ccc(CCNC(=O)c2ccccc2N2CCCCCCCC2)cc1`, the “Delta BG” value was -9%.

Consider `CC1CCCCN1c1ccc(Cl)cc1C(=O)NCCc1ccc(C(=O)O)cc1` (configuration not stated), for which the “Delta BG” value was -16%.

On to `CCOc1cc(CCNC(=O)c2cc(Cl)ccc2N2CCCCCCCC2)ccc1C(=O)O`, for which the “Delta BG” value is reported as -16%.

For the compound `CCCC(NC(=O)Cc1ccc(C(=O)O)cc1)c1cc(Cl)ccc1N1CCCCC1` (configuration not stated), the “Delta BG” value was -17%.

`CCCCCC(NC(=O)Cc1ccc(C(=O)O)cc1)c1ccccc1N1CCCCC1` (configuration not stated): the “Delta BG” value is on record as -29%.

For the compound `CCC[C@@H](NC(=O)Cc1ccc(C(=O)O)cc1)c1ccccc1N1CCCCC1`, the “Delta BG” value is listed as -19%.

Turning to `O=C(O)c1ccc(CCNC(=O)c2cc(Cl)ccc2N2CCCCCC2)cc1`, the “Delta BG” value is reported as -16%.

For the compound `CCCCCCC(NC(=O)Cc1ccc(C(=O)O)c(OCC)c1)c1ccccc1N1CCCCC1` (configuration not stated), the “Delta BG” value was -21%.

Still in this assay, the particulars now being: route oral, 1 mg/kg.
For `CC1CC(C)CN(c2ccc(Cl)cc2C(=O)NCCc2ccc(C(=O)O)cc2)C1` (stereo in doubt; 5i), the “Delta BG” value is on record as -11%.

The subject of another assay is Rattus norvegicus. Kind of assay: Maximum % decrease of blood glucose (deltaBG) was observed within 4 hour after administration orally at 10 mg/kg dose to fasted adult female rats versus a control group. It counts as functional. As to conditions: route oral. In a few lines: as §1
For the compound `CCCC(NC(=O)Cc1ccc(C(=O)O)cc1)c1ccccc1-c1ccccc1` (configuration not stated), the “Delta BG” value was -21%.

In the case of `CC1CCCN(c2ccccc2C(C)NC(=O)Cc2ccc(C(=O)O)cc2)C1` (configuration not stated), the “Delta BG” value is on record as -42%.

Take `CC(NC(=O)Cc1ccc(C(=O)O)cc1)c1cc(Cl)ccc1N(C)C` (configuration not stated): the “Delta BG” value was -20%.

As to `CC(C)(NC(=O)Cc1ccc(C(=O)O)cc1)c1ccccc1N1CCCCC1`, the “Delta BG” value was -34%.

For the compound `CCCC(NC(=O)Cc1ccc(C(=O)O)cc1)c1ccccc1OC` (configuration not stated), the “Delta BG” value is -44%.

Turning to `CC(NC(=O)Cc1ccc(C(=O)O)cc1)c1cc(Cl)ccc1N1CCCC1` (configuration not stated), the “Delta BG” value is -26%.

Take `COc1ccccc1C(C)NC(=O)Cc1ccc(C(=O)O)cc1` (configuration not stated): the “Delta BG” value is given as -21%.

For `CCCC(/N=C(\S)Cc1ccc(C(=O)O)cc1)c1ccccc1N1CCCCC1` (configuration not stated), the “Delta BG” value is on record as -35%.

For the compound `O=C(Cc1ccc(C(=O)O)cc1)NC(Cc1ccccc1)c1ccccc1N1CCCCC1` (configuration not stated), the “Delta BG” value is -27%.

Take `O=C(Cc1ccc(C(=O)O)cc1)NC(CCc1ccccc1)c1ccccc1N1CCCCC1` (configuration not stated): the “Delta BG” value is reported as -38%.

Regarding `CC(NC(=O)Cc1ccc(C(=O)O)cc1)c1cc(Cl)ccc1N1CCCCC1C` (configuration not stated), the “Delta BG” value is -14%.

Take `O=C(Cc1ccc(C(=O)O)cc1)NCc1cc(Cl)ccc1N1CCCCC1`: the “Delta BG” value is -37%.

As for `CC1CCCN(c2ccc(Cl)cc2C(C)NC(=O)Cc2ccc(C(=O)O)cc2)C1` (configuration not stated), the “Delta BG” value was -34%.

In the case of `CCCC(c1ccccc1N1CCCCC1)N(C)C(=O)Cc1ccc(C(=O)O)cc1` (configuration not stated), the “Delta BG” value is -12%.

As to `CC(NC(=O)Cc1ccc(C(=O)O)cc1)c1ccccc1N(C)C` (configuration not stated), the “Delta BG” value is -20%.

Consider `CCCC(CC(=O)Cc1ccc(C(=O)O)cc1)c1ccccc1N1CCCCC1` (configuration not stated), for which the “Delta BG” value is reported as -11%.

Take `CCCC(NC(=O)Cc1ccc(C(=O)O)cc1)c1ccccc1` (configuration not stated): the “Delta BG” value is -18%.

With `CC1CC(C)CN(c2ccc(Cl)cc2C(C)NC(=O)Cc2ccc(C(=O)O)cc2)C1` (configuration not stated), the “Delta BG” value is -20%.

With `CCOc1cc(CC(=O)NC(Cc2ccccc2)c2ccccc2N2CCCCC2)ccc1C(=O)O` (configuration not stated), the “Delta BG” value is -38%.

Take `COc1ccc(Cl)cc1C(C)NC(=O)Cc1ccc(C(=O)O)cc1` (configuration not stated): the “Delta BG” value is -14%.

For the compound `O=C(Cc1ccc(C(=O)O)cc1)NCc1ccccc1N1CCCCC1`, the “Delta BG” value is recorded as -38%.
